High-throughput results (PubChem)
TAAR1 ag – human TAAR1 agonists, primary screen, Fluo-8 calcium fluorescence, CHO RD-HGA16 cells; activation, % at 3 µM; vehicle wells 0%, saturating PEA agonist 100%; 0.99% of 360,000 active;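 active = activation above the mean activation of all test compounds in the run plus 3 SD, cut at about 38% in these data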
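Assay system – CHO-derived RD-HGA16 cells with stable Gα16 and human TAAR1 · Compound dosing – one-point dosing at 3 µM (nominal) · Incubation – 17-24 h seeding, 75 min 37 °C dye, 30 min RT · Measured by – kinetic Fluo-8 calcium fluorescence · Control set – DMSO vehicle as 0%, PEA at EC100 as 100% · Repeats – single well for each compound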
CHRM1 agonist – human M1 muscarinic receptor agonists, primary screen, Fluo-8 calcium fluorescence, CHO-K1 cells, HTS. Muscarinic acetylcholine receptor M1 (Homo sapiens), P11229. CHO-K1 hM1, agonist mode; 0% DMSO, 100% acetylcholine EC100. activation, % at 3 µM. 0.33% of 360,000 active;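 active = activation above the run's mean compound activation plus 3 SD, cut at about 16% in these data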;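 note: peak over basal fluorescence ratio within a 140 s kinetic read after compound addition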
Target sequence (P11229 whole entry, looked up): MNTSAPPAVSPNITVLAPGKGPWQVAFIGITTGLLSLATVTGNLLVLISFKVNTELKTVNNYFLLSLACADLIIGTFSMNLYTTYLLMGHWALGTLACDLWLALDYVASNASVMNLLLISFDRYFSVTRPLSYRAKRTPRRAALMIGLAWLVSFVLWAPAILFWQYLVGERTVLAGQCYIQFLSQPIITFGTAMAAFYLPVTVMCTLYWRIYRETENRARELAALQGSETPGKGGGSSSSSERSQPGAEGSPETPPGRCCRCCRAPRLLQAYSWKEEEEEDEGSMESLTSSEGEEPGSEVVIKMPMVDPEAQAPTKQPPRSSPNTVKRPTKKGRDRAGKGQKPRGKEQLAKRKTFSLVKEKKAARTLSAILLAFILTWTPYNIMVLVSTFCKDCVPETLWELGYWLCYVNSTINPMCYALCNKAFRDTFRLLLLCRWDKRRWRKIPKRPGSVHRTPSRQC
TAAR1 antag – human TAAR1 antagonists, primary screen, Fluo-8 calcium fluorescence, CHO RD-HGA16 cells; Trace amine-associated receptor 1 (Homo sapiens), Q96RJ0; antagonist; inhibition, % at 3 µM; 1.5% of 360,000 active;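 active = inhibition above a per-plate cutoff, the mean inhibition of test compounds on that plate plus 3 SD, cut at about 49% in these data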;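 note: 0% = DMSO plus EC80 beta-PEA response and 100% = DMSO alone without agonist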
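Test system: CHO RD-HGA16 cells bearing hTAAR1 | Reagent: β-PEA, EC80 | Compound dosing: 3 µM, single point | Schedule: Dye loading 75 min at 37 °C, then 30 min room temperature | Signal: Calcium fluorescence with Fluo-8 | Evaluation: Percent inhibition of PEA-evoked calcium signal, max/basal emission ratio | Control set: DMSO-only wells and EC80 β-PEA-stimulated wells | Repeats: Singlicate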
CHRM1 antagonist – human M1 muscarinic receptor antagonists, primary screen, CHO-K1 cells, Fluo-8 calcium fluorescence, 1536-well. inhibition, % at 3 µM. CHO-K1 hM1, ACh EC80 antagonist. 1.3% of 360,000 active. AID 588852, 2011;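 active = percent inhibition above its own plate's cutoff, namely the mean of that plate's compound wells plus 3 SD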;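 note: peak over basal fluorescence ratio during 140 s after agonist addition; 0% = ACh EC80 plus DMSO and 100% = DMSO alone without agonist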
CHRM1 PAM – human M1 muscarinic receptor positive allosteric modulators, primary screen, CHO-K1 cells, Fluo-8 calcium fluorescence, 1536-well. CHO-K1 hM1, ACh EC20; 0% = ACh EC20, 100% = maximal ACh. Muscarinic acetylcholine receptor M1 (Homo sapiens), P11229. activation, % at 3 µM. 0.088% of 360,000 active. AID 588819, 2011; in the data active = activation above about 19%, passing the limit was not always enough
nonsel antag count – nonselective antagonists in TAAR1 counter-screen cells, counter-screen for hTAAR1 antagonist project, cell-based, fluorescence, calcium. shares compounds with TAAR1 antag. counterscreen cell line, antagonist mode. inhibition, % at 3 µM. 77% of 2,400 active. AID 651780, 2012; in the data active = inhibition above about 22%;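 note: CHO-Ga16 host cells stimulated with ATP at an EC80 level; 0% = agonist EC80 plus vehicle and 100% = vehicle without agonist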
TAAR1 antag conf – human TAAR1 antagonists, retest of hits, confirmation, cell-based, fluorescence | 40% of 2,400 active | shares compounds with TAAR1 antag | inhibition, % at 3 µM | AID 651785, 2012 | TAAR1-expressing cells, fluorescence antagonist read-out; in the data active = inhibition above about 49%;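 note: CHO-Ga16 host cells challenged with agonist PEA near its EC80; 0% = agonist at EC80 plus vehicle and 100% = vehicle with no agonist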
Ga16 nonsel ag – calcium activation in Ga16-expressing cells, counter-screen for TAAR1 antagonist project, cell-based, fluorescence | shares compounds with TAAR1 antag | agonist counterscreen | activation, % at 3 µM | 18% of 2,400 active | AID 651953, 2012; in the data active = activation above about 12%;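 note: 0% = vehicle wells and 100% = saturating stimulus response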
TAAR1 ag counter – TAAR1 activation by candidate antagonists – cell-based, fluorescence, counter-screen for TAAR1 antagonist project | shares compounds with TAAR1 antag | hTAAR1 cell line, agonist mode | activation, % at 3 µM | 2% of 2,400 active; in the data active = activation above about 37%;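 note: CHO cells stably expressing TAAR1 with calcium dye readout; 0% = DMSO vehicle and 100% = full agonist response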
Starred values were filed as active, the others as inactive; · = no result given. Most compounds without a hit are left out; they make up all but 3.4% or so of the library.

SMILES	TAAR1 ag	CHRM1 agonist	TAAR1 antag	CHRM1 antagonist	CHRM1 PAM	nonsel antag count	TAAR1 antag conf	Ga16 nonsel ag	TAAR1 ag counter
COc1ccc(C(=O)N/N=C/c2ccc(OC(=O)c3ccccc3)cc2)cc1	8	-2	-9	-2	2	·	·	·	·
c1ccc(OCCNc2ccn3nc(-c4cccs4)cc3n2)cc1	11	1	30	15	-9	·	·	·	·
O=C(/C=C/[C@H]1O[C@@H](n2ccc(=O)[nH]c2=O)[C@H](O)[C@@H]1O)NCCc1c[nH]c2ccccc12	0	0	-1	-8	-4	·	·	·	·
CCOC(=O)C1CCN(C(=O)CNC(=O)c2nn(-c3ccc(OC)c(Cl)c3)c(=O)c3ccccc23)CC1	13	-8	61*	7	2	28*	42	7	6
COc1ccc(C2=NOC(Cn3nc(C(=O)NCc4ccc(OC(F)(F)F)cc4)cc3-c3ccccc3)C2)cc1 (stereo unspecified)	2	-2	24	18	-11	·	·	·	·
CSc1ccccc1NC(=O)c1cc(-c2cccs2)on1	29	-4	55*	1	-3	11	5	1	5
COc1ccc(SCC(=O)c2cc(C)c(OC(=S)N(C)C)c(C)c2)cc1	8	-4	74*	-5	-7	31*	46	4	5
C[C@H](CO)N1C[C@H](C)[C@@H](CN(C)C(=O)Nc2cccc(C(F)(F)F)c2)OCc2cn(nn2)CCCC1=O	4	·	17	·	·	·	·	·	·
O=C(/C=C/c1ccccc1)NC(=S)Nc1ccc(CN2CCOCC2)cc1	17	-7	58*	10	-22	41*	48	10	9
Cc1ccccc1NC(=O)N(C)[C@H]1C[C@H]2c3[nH]c4c(-c5ccccc5)cccc4c3CCN2C(=O)[C@H]1[C@H](C)O	16	·	57*	·	·	29*	35	6	4
C=Cc1cc2c(cc1O)CCC1C2CCC2(C)C(O)CCC12 (stereo unspecified)	8	-2	58*	-11	-1	23*	44	9	7
COc1cccc(N2C(=O)C3ON(c4ccccc4)C(c4cccs4)C3C2=O)c1 (stereo unspecified)	2	4	54*	-7	12	24*	41	7	8
O=C(c1cc(-c2cccnc2)nc2ccccc12)N1CCN(S(=O)(=O)c2cccs2)CC1	17	-3	51*	-4	0	22*	34	6	5
O=C(O)[C@@H]1CSC2c3ccccc3C(=O)N21 (stereo partly specified)	2	0	8	17	-7	·	·	·	·
COc1ccc(C(=O)Nc2nc(CC(=O)NCc3ccc(F)cc3)cs2)cc1	16	1	72*	17	-13	48*	66*	14*	11
COc1ccccc1CNc1nc(NCc2cccs2)nc2ccsc12	35	0	76*	21	-14	62*	80*	34*	49*
Cc1[nH]c2ccccc2c1/C=N/NC(=O)c1cccc([N+](=O)[O-])c1	6	-6	6	-3	0	·	·	·	·
CCC(C)Sc1cccc(-c2nc3ccc(C)cn3c2NCc2ccccc2)c1 (stereo unspecified)	13	-5	91*	25	-7	45*	76*	9	12
CCc1nc(SCC(=O)N2CCN(c3ccccc3)CC2)c2oc3ccccc3c2n1	13	-2	53*	9	-8	27*	47	6	5
Brc1ccccc1OCCCN1CCCC1	3	-6	5	16	-11	·	·	·	·
COC(=O)[C@]12C[C@H](CC(=O)NCc3ccc(OC)c(OC)c3)C(=O)N(Cc3ccccc3)C1=C[C@H](C1CCCC1)O[C@@H]2C	-1	·	-24	·	·	·	·	·	·
CCc1ccc(OCCNC(=O)c2ccccc2SCc2ccc(F)cc2)cc1	15	-6	54*	9	-8	26*	36	3	2
C[C@H](CO)N1C[C@H](C)[C@H](CN(C)C(=O)c2ccccn2)Oc2cc(C#Cc3ccc(F)cc3)ccc2S1(=O)=O	13	-1	17	-2	0	·	·	·	·
COc1cccc(Cn2c3ccc(NC(=O)CCc4ccc(F)cc4)cc3c(=O)n2C)c1	8	2	-2	2	-5	·	·	·	·
COc1ccccc1C=NNC(=O)c1ccccc1OCCOc1ccccc1	5	-6	62*	21	-10	21*	51*	4	0
SMILES	TAAR1 ag	CHRM1 agonist	TAAR1 antag	CHRM1 antagonist	CHRM1 PAM	nonsel antag count	TAAR1 antag conf	Ga16 nonsel ag	TAAR1 ag counter
O=C(Nc1c2c(nn1-c1ccccc1)CS(=O)C2)c1ccc(S(=O)(=O)N2CCOCC2)cc1 (stereo unspecified)	2	-4	51*	-10	1	5	0	2	7
Cc1ccc(NC(=O)CCN2CCOCC2)cc1C	-1	-5	-4	-17	10	·	·	·	·
CC(=O)c1ccc(N2CCN(C(=O)c3cc4c(-c5ccccc5F)nn(C)c4s3)CC2)cc1	1	-3	55*	8	-9	26*	34	6	4
CCCCNC(=O)C[C@H]1C[C@@]2(C(=O)OC)C(=C[C@H](COCc3ccccc3)O[C@@H]2C)N(CCC2=CCCCC2)C1=O	-2	·	-22	·	·	·	·	·	·
CCN(c1ccccc1)S(=O)(=O)c1ccc(C(=O)NC2CCCCC2)cc1	4	-2	17	-3	-2	·	·	·	·
COc1cccc(C(=O)Nn2c(-c3cccs3)nc3ccccc3c2=O)c1OC	8	-5	36	1	-8	·	·	·	·
CCOc1ccc(NC(=O)CN(C)C(=O)C2CC(=O)N(CCc3ccc(OC)c(OC)c3)C2)cc1OCC (stereo unspecified)	-2	-4	100*	6	3	-3	-4	8	11
Cc1cccc(NC(=O)c2ccc(OCc3c(C)noc3C)cc2)c1	-2	-6	-19	1	3	·	·	·	·
CCN(CC(=O)NCc1cccs1)C(=O)c1cccc(S(=O)(=O)Nc2ccc(C)cc2)c1	7	1	-13	-8	11	·	·	·	·
